In series [1] the test system is MDCKII monolayers. Format: in vitro ADME, Canine. As to conditions: MDCKII monolayers; for Efflux ratio after EDTA treatment compared to non-EDTA treatment groups: all test groups; for Papp (a–b) / Papp (b-a): without EDTA treatment. A digest of the protocol: (§1)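 MDCKII cells seeded at 2.0 × 10^5 per polycarbonate insert (1.12 cm2, 0.4 μm) and grown 7 days; monolayers used only if TEER > 200 Ωcm2. Flux run in both directions per the Caco-2 protocol: HBSS/25 mM HEPES pH 7.4, 37°C, 2 h, serial sampling. Optional pretreatment: 5 μM EDTA in Ca/Mg-free HBSS, both sides, 5 min at 37°C, then washed. Compound by HPLC-UV, lucifer yellow by fluorescence (485/535 nm); n = 3.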

For series [2], the system named is PGP1 overexpressing MDCKII cells. In words: In vitro cytotoxicity, MTT assay, PGP1 overexpressing MDCKII cells. The conditions noted are these: 48 h, n = 8, mean ± SD. The format is cell-based, Canine. Put shortly:
(§2)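 Parental and PGP1-overexpressing MDCKII cells seeded at 5 × 10^3 per well, incubated 24 h at 37°C/5% CO2, then exposed 48 h to serial concentrations of DMSO-dissolved compound (DMSO ≤1% v/v). MTT (5 mg/ml solution) was added for 4 h at 37°C, formazan dissolved in DMSO, absorbance read at 595 nm; IC50 derived; mean ± SD.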

Series [3] has as its system MDCKII cells. In words: Calcein-AM uptake assay in MDCKII cells. Format: cell-based, Canine. The conditions noted are these: MDCKII cells without PGP1 expression, calcein-AM 1 μM.
Series [4] has as its system MDCKII cells. In words: In vitro cytotoxicity, MTT assay, MDCKII cells. Format: cell-based, Canine. As to conditions: 48 h, n = 8, mean ± SD. Put shortly: as §2
The nature of series [5]: Bidirectional flux of EFdA in Caco-2 cell monolayers. Format: in vitro ADME. The conditions noted are these: human, Caco-2, pH 7.4. A digest of the protocol:
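Caco-2 cells seeded at 2.0 × 10^5 per polycarbonate insert (1.12 cm2, 0.4 μm) and differentiated 21 days. Monolayers were washed and pre-incubated 20 min at 37°C in HBSS, then TEER was read. Donor (apical or basolateral) held 25, 100 or 400 μM compound in HBSS/25 mM HEPES pH 7.4; 2 h at 37°C with shaking, sampled 0–120 min. HPLC-UV at 260 nm. Papp = (dQ/dt)/(A×C0); efflux ratio = Papp(b-a)/Papp(a-b); n = 3.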

For series [6] the following is noted: ref Zhang et al., 2013; cited from earlier work.
Series [7] deals with Caco-2 monolayers. As to conditions: pH from 5.5 to 7.4, ref Zhang et al., 2013; cited from earlier work.
Series [8] is classed as in vitro ADME, Canine. The conditions noted are these: dog, MDCK. Put shortly:
as §1

In series [9] the target is ABCB1 transporter (PGP1) (Homo sapiens, UniProt P08183). Format: cell-based. The conditions noted are these: PGP1 overexpressing MDCKII cells, even at 200 μM.
Series [10] relates to human ectocervical tissues. As to conditions: three separate human ectocervical tissues; ref Zhang et al., 2013; cited from earlier work.
The conditions of series [11]: ref Zhang et al., 2013, cited from earlier work.

≈ marks a conversion by molar mass, not a printed value. Where two headings read alike, the source gives them in different places.

Chain of ABCB1 transporter (PGP1) (P08183 whole entry): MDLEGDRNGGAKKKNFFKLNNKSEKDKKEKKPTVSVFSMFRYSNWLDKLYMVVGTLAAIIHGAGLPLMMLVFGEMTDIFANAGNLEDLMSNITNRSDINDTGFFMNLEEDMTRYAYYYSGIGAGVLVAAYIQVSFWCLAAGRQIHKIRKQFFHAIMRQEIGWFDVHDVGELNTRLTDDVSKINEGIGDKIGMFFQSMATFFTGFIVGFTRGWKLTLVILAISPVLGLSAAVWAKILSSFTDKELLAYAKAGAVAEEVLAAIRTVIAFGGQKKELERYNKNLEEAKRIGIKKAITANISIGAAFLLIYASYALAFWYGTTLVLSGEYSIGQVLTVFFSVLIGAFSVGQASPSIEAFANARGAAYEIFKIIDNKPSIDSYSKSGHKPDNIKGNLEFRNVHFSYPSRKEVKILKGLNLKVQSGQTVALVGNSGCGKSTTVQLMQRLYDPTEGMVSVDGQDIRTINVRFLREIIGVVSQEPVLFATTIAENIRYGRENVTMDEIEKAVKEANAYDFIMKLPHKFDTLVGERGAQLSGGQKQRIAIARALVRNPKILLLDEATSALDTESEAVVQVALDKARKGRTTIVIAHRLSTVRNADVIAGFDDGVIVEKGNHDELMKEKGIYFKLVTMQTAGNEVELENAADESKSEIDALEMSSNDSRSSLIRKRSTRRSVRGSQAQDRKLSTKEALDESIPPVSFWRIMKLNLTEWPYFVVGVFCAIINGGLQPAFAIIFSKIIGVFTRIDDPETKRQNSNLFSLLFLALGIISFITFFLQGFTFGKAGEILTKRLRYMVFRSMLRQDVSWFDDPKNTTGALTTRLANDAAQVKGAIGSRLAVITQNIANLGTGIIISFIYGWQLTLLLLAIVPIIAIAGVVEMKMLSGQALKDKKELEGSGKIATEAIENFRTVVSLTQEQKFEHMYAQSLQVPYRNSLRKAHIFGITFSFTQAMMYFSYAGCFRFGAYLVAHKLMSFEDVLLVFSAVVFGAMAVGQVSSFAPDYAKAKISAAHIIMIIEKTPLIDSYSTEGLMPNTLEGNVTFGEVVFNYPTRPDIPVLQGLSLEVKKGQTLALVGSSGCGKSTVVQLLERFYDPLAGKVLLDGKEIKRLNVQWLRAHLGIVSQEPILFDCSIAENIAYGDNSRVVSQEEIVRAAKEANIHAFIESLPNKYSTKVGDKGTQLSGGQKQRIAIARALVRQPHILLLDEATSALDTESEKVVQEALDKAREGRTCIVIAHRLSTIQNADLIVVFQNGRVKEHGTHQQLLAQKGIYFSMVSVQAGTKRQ

Regarding Lucifer yellow [LY], the “Efflux ratio after EDTA treatment compared to non-EDTA treatment groups” value in series [1] was “higher”. Besides, the “Papp (a–b)” value is given as 3.76 ± 0.12 × 10^−7cm/s in series [1] (25 μM), 1.70 ± 0.06 × 10^−7cm/s in [1] (100 μM) and 1.77 ± 0.31 × 10^−7cm/s in series [1] (400 μM). Further, the “Papp (b-a)” value in series [1] (25 μM) was 4.14 ± 0.40 × 10^−7cm/s; in series [1] (100 μM), 2.05 ± 0.12 × 10^−7cm/s; in series [1] (400 μM) it was 2.07 ± 0.46 × 10^−7cm/s.

Usually IC50 stands for the concentration that gives 50% inhibition. High values mean weaker potency in that assay, low ones greater potency in that assay. Turning to Ivermectin, the values for the IC50 in [2] and in [4] were 12.2 ± 0.87 µM and 20 ± 2.91 µM, respectively. Further, the “PGP1 inhibitory response (calcein fluorescence)” value in series [3] was “no obvious PGP1 inhibitory response”.

With `C=C[C@H]1C[N@@]2CC[C@H]1C[C@@H]2[C@@H](O)c1ccnc2ccc(OC)cc12` [Quinidine], the “PGP1 inhibitory response (calcein fluorescence)” value in [3] was “no obvious PGP1 inhibitory response”.

The efflux ratio is the permeability from basolateral to apical divided by that in the opposite direction, in the common usage. In general, Papp A→B refers to how fast a substance crosses the layer from the apical side. The low end stands for slow passage, the high end for fast passage. As usually defined, the Papp is the rate of passage across a membrane or cell layer, normalised by area and donor concentration. Take `C#C[C@]1(CO)O[C@@H](n2cnc3c(N)nc(F)nc32)C[C@@H]1O` [EFdA, 4′-ethynyl-2-fluoro-2′-deoxyadenosine]: in series [5], the efflux ratio at 2 h is greater than 2; the efflux ratio at 2 h, 100 μM was 5.7; the efflux ratio at 2 h, 400 μM is 2.5. For the same compound, the “Log Po/w” value in series [6] is reported as −1.2. Further, in series [7], the “pH dependence of transport” value is reported as “independent of pH”. Moreover, in series [1], the “Efflux ratio after EDTA treatment compared to non-EDTA treatment groups” value is given as “higher”. In addition, in [8], the Papp A→B is less than 1 ×10⁻⁶ cm/s and the efflux ratio is roughly 1. In addition, the PGP1 inhibitory effect result in series [9] is recorded as “lack of observed PGP1 inhibitory effect”. In series [10], the Papp was less than 1 ×10⁻⁶ cm/s. Further, the Change in solubility result in series [11] (pH from 6 to 9) is given as “no obvious change”. The Solubility in water in [11] is 1000 µg/mL (≈ 3.41 mM).

The values are drawn from paper PMC4074512 (European journal of pharmacology, 2014).
